Laboratory results taken from PMC3230563 (International Journal of Nanomedicine, 2011).

Tests used:
[1] = In vivo pharmacokinetics in rats; set-up: species or system Male Wistar rats; settings: for half-life: T1/2, rat; for Tmax: Tmax average
How it was run: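 Fasted (12 h) male Wistar rats under 0.5% isoflurane received 200 μg/kg in isotonic solution by tail-vein bolus (n = 4). Serial intracardiac blood went into 0.109 M citrate from 2 min to 24 h, and plasma was stored at −20°C. Concentration came from an anti-Xa chromogenic calibration curve, with over-range samples diluted in human normal plasma. Noncompartmental PK used trapezoidal AUC; bioavailability was the dose-corrected oral/IV AUC ratio.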

[2] = test system: rat; settings: oral, no reference given; cited from earlier work
[3] = male, Wistar, rat, plasma, iv, 200 ug/kg
[4] = male, Wistar, rat, plasma, iv, 200 ug/kg, IV bolus
[5] = male, Wistar, rat, plasma, po, 5 mg/kg
[6] = male, Wistar, rat, plasma, po, 5 mg/kg, 5 mg/kg Fp
[7] = male, Wistar, rat, plasma, sc, 200 ug/kg
[8] = rat, IV bolus, 200 μg/kg, listed as IV Fp solution

Compound: CO[C@H]1O[C@H](COS(=O)(=O)O)[C@@H](O[C@@H]2O[C@@H](C(=O)O)[C@@H](O[C@H]3O[C@H](COS(=O)(=O)O)[C@@H](O[C@@H]4O[C@H](C(=O)O)[C@@H](O[C@H]5O[C@H](COS(=O)(=O)O)[C@@H](O)[C@H](O)[C@H]5NS(=O)(=O)O)[C@H](O)[C@H]4O)[C@H](OS(=O)(=O)O)[C@H]3NS(=O)(=O)O)[C@H](O)[C@H]2OS(=O)(=O)O)[C@H](O)[C@H]1NS(=O)(=O)O [Fp, fondaparinux]
- AUC(0-inf) [1, 3]: 2300 ng·h/mL
- Cmax [1, 3]: 1420 ± 120 ng/mL
- bioavailability ([1]; male, Wistar, rat, plasma, iv, 200 ug/kg, Absolute bioavailability, IV bolus, 200 μg/kg (reference)): 100%
- MRT ([1]; male, Wistar, rat, plasma, iv, 200 ug/kg, MRT, IV bolus): 1.17 h
- half-life [1, 4]: 1.8 h
- Tmax [1, 4]: 0.0333 h
- AUC(0-inf) [1, 5]: 812 ng·h/mL
- Cmax [1, 5]: 60 ± 20 ng/mL
- MRT ([1]; male, Wistar, rat, plasma, po, 5 mg/kg, MRT, 5 mg/kg Fp): 1.36 h
- half-life [1, 6]: 0.862 ± 0.607 h
- Tmax [1, 6]: 2 h
- AUC(0-inf) [1, 7]: 2570 ng·h/mL
- Cmax [1, 7]: 836 ± 190 ng/mL
- MRT ([1]; male, Wistar, rat, plasma, sc, 200 ug/kg, MRT): 3.87 h
- half-life [1, 7]: 1.47 ± 1.4 h
- Tmax [1, 7]: ≤ 1 h
- anti-Xa level in rat plasma ([1]; oral Fp solution alone, 0.5, 2 mg/kg, limit of quantification 0.01 μg/mL): below the limit of quantification
- Clearance ([1]; rat, IV bolus, 200 μg/kg): 490.52 ± 14.74 µL/min
- MRT [1, 8]: 1.8028 ± 0.4345 h
- T1/2 [1, 8]: 1.175 ± 0.2938 h
- Clearance ([1]; rat, SC, 200 μg/kg): 493.89 ± 5.478 µL/min
- Absolute bioavailability ([1]; rat, SC, 200 μg/kg, dose corrected AUC versus IV, listed as SC Fp solution): 115.84 ± 17.92 (4) %
- Tmax average ([1]; rat, SC, 200 μg/kg, listed as SC Fp solution): 1 h
- Clearance ([1]; rat, oral, 5 mg/kg Fp): 455.43 ± 14.51 µL/min

Compound: CCCCCCCCCCCCCCCC[N+](C)(C)C [CTAB, hexadecyltrimethyl ammonium bromide]
- LD50 [2]: 410 mg/kg

Compound: CCCCCCCCCCCCCCCCCCN [SA, stearylamine]
- LD50 [2]: 1395 mg/kg
